Assay outcomes deposited in PubChem BioAssay by Sanford-Burnham Center for Chemical Genomics.
Apaf-1 act – activators of human Apaf-1 apoptosome, primary screen, biochemical, DEVD-Rh110 fluorescence, uHTS; Apaf-1 apoptosome caspase-3 activation; active compounds read low; 0.31% of 330,000 active; activity change, negative = activation, % at 20 µM;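 active = activity change at or below -40% at 20 µM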
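Material: biochemical Apaf-1 apoptosome reconstitution; Medium: 20 mM HEPES buffer, pH 7.5, containing CHAPS and BSA; Reagent: dATP, cytochrome c, and (Z-DEVD)2-Rh110 caspase-3 substrate; Times: 30 min preincubation, 50 min reaction, room temperature; Signal: Rh110 fluorescence, excitation 480 nm, emission 540 nm; Measure: Caspase-3 activity via Apaf-1.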
Rh110 interf act – Rh110 fluorescence interference by putative Apaf-1 activators, confirmation, artefact control for Apaf-1 activator project, biochemical, 20 µM; quenched caspase reaction, Ex480/Em540; 980 tested, under 10 active; fluorescence interference (activity change), % at 20 µM, hits read low; shares compounds with Apaf-1 act;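 active = mean activity change at or below -40% when tested at 20 µM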
Apaf-1 act conf – Apaf-1 activators, single-dose retest, confirmation, biochemical, fluorescence, DEVD-Rh110, 20 µM. shares compounds with Apaf-1 act. reconstituted apoptosome caspase-3 activity; active compounds read low. activity change, negative = activation, % at 20 µM. 5% of 980 active;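 active = mean activity change at or below -40%, meaning activation of 40% or more, at 20 µM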
Numbers without * were called inactive; . = no result shown. Not all results are given here.

SMILES	Apaf-1 act	Rh110 interf act	Apaf-1 act conf
Cc1cc(SCC2=NNC(=O)C2)c(Cl)cc1Cl	47	.	.
CC(C)C[C@@H](C(=O)NC1CCN(Cc2ccccc2)CC1)N1C(=O)N2CCc3c([nH]c4ccccc34)[C@@]2(C)C1=O	45	.	.
CCOC(=O)c1cc(-c2ccc(/C=C3/C(=O)N(c4ccc(C(=O)O)cc4)N=C3C)o2)ccc1Cl	50	.	.
CCOc1ccc(S(=O)(=O)N(CC(=O)N2CCc3ccccc32)Cc2ccco2)cc1	-307*	8	11
COc1ccc2c(c1)c(/C=N/Nc1nc3ccccc3[nH]1)c(C)n2C	43	.	.
O=C(Nc1ccc(-c2cccc(F)c2)cc1)C1CCCN(Cc2ccccn2)C1 (stereo unspecified)	40	.	.
O=C(NCC(c1ccco1)N1CCCC1)c1cccc(S(=O)(=O)Nc2ccc(Br)cc2)c1 (stereo unspecified)	59	.	.
CCOC(=O)N1CCN(C(=O)C2CCN(S(=O)(=O)c3ccc(OCC)cc3)CC2)CC1	-164*	-3	18
C1=CC2c3ccccc3NC(c3ccncc3)C2C1 (stereo unspecified)	49	.	.
CC(=O)N1CCN(C2=Nc3cccc4cccc2c34)CC1	80	.	.
CC(C)CCn1c(N)c(S(=O)(=O)c2cccs2)c2nc3ccccc3nc21	51	.	.
O=C1C(=O)N(c2nccs2)C(c2ccccc2F)/C1=C(\O)c1ccc2c(c1)OCCO2 (stereo unspecified)	-40*	13	20
COc1ccc(OCC(NS(=O)(=O)c2ccc(-n3cnnn3)cc2)C(C)C)cc1 (stereo unspecified)	-424*	13	6
C=CCNc1nc(Cl)nc(Nc2ccc(OCC)cc2)n1	-51*	-2	11
O=C(CSc1ccc2nnc(-c3ccccc3)n2n1)N1CCCCC1	-113*	2	9
CCCCCCCCCC[N+](C)(C)CC/C=C1/c2ccccc2Sc2ccc(Cl)cc21	81	.	.
COC(=O)c1ccc2c(=O)n(CCCCCC(=O)N3CCN(c4ccccc4)CC3)c(=O)[nH]c2c1	47	.	.
Nc1c(C(=O)NCc2ccc(F)cc2)c2nc3ccccc3nc2n1CCCN1CCOCC1	59	.	.
COC(CNC(=S)Nc1ccc([N+](=O)[O-])cc1)OC	-58*	8	3
O=C1c2ccccc2C(=O)c2[nH]c(=O)[nH]c21	80	.	.
COc1ccc(C(=O)NCC23C=CC(O2)C2C(=O)N(Cc4ccccc4)C(=O)C23)cc1 (stereo unspecified)	-75*	-1	15
Cc1cc(N2CCN(c3ccc([N+](=O)[O-])c4cccnc34)CC2)c2ccccc2n1	60	.	.
COC(=O)C1=C(C)N(Cc2ccccc2)C(=NCc2cccc(Cl)c2)N[C@H]1c1cccc(F)c1	67	.	.
COc1ccccc1N1CCN(CC(O)COc2cccc3ccccc23)CC1 (stereo unspecified)	17	.	.
COc1ccc(CNC(=O)c2c(C)oc3c2C(=O)c2ccccc2C3=O)cc1	67	.	.
SMILES	Apaf-1 act	Rh110 interf act	Apaf-1 act conf
O=C(NCc1ccccc1)c1ccc2nc(-c3ccco3)c(-c3ccco3)nc2c1	65	.	.
O=C(N/C(=C\c1ccccc1Cl)C(=O)N1CCOCC1)c1ccc([N+](=O)[O-])cc1	-309*	9	9
Cc1ccc(Oc2nc(CN3CCOCC3)nc3sc4c(c23)CCC(C)C4)cc1 (stereo unspecified)	41	.	.
Nn1c(SCCOc2ccc(Cl)cc2)nnc1-c1cccnc1	-44*	13	16
Cc1cc(C)nc(-n2nc(C)cc2NC(=O)CN2CCc3ccccc3C2)n1	54	.	.
CCN(CC)CCOC(=O)c1ccc(N/C=C(/C#N)c2nc(-c3ccc(OC)c(OC)c3)cs2)cc1	55	.	.
CCn1cc(CN2CCC(n3nccc3NC(=O)Cc3ccccc3)CC2)cn1	-53*	0	9
Cc1[nH]c2ccc(CNS(=O)(=O)c3ccc(S(=O)(=O)N4CCOCC4)cc3)cc2c1C	-48*	14	16
CCc1ccc(S(=O)(=O)/N=C2\C=CC(=O)c3ccccc32)cc1	55	.	.
O=C(c1ccc2nc(-c3ccco3)c(-c3ccco3)nc2c1)N1CCN(c2ncccn2)CC1	57	.	.
CC1CN(C(=O)c2cccc(S(=O)(=O)NCc3ccccc3)c2)CC(C)O1 (stereo unspecified)	54	.	.
COC(=O)C1=C(C)N(Cc2ccccc2)C(=NCc2ccccc2)N[C@H]1c1cccc(C(F)(F)F)c1	65	.	.
C#CCOCCOCCOCCNc1nc(N2CCOCC2)nc(N2CCN(C(=O)CCCCCCCCCCNC(=O)[C@H]([C@@H](C)CC)n3cc(CCCCN=C(N)N)nn3)CC2)n1	60	.	.
Cc1cccc(NC(=O)c2cc(NC(=O)C3CCCCC3C(=O)O)ccc2N2CCOCC2)c1 (stereo unspecified)	-127*	3	12
O=C(CO/N=C/c1ccc(OC(F)F)cc1)NC1CCCC1	-453*	2	11
CN(CCO)c1nc(N)c2c(N)nc3c(c2c1C#N)CC(=O)N3C1CCCC1	98	.	.
Nc1ccc2nn(-c3ccc(F)cc3)nc2c1	88	.	.
O=C(c1ccc(-c2cccc(C(F)(F)F)c2)o1)N1CCCC(C(F)(F)F)C1 (stereo unspecified)	43	.	.
Fc1ccc(NC(=S)Nc2cccc3ccccc23)cc1F	81	.	.
CC1CCN(S(=O)(=O)c2ccc3c4c2CC(=O)N4CC(C)S3)CC1 (stereo unspecified)	94	.	.
COc1ccc(S(=O)(=O)N2CCCCCC2)cc1C(=O)N(C)CCOc1ccccc1	55	.	.
COc1ccc2sc(-c3ccccc3OC)c(-c3ccc(OCCN(C)C)cc3)c2c1	65	.	.
CC(=O)OCC1=C(C(=O)O)N2C(=O)C(NC(=O)C(C)Cn3nc(C)c(Cl)c3C)C2SC1 (stereo unspecified)	-90*	5	-19
CC(C)(C)CC(C)(C)c1ccc(OCCOCC[N+](C)(C)Cc2ccccc2)cc1	82	.	.
NC(=O)C1CCN(C2=C(Cl)C(=O)c3ccccc3C2=O)CC1	73	.	.
SMILES	Apaf-1 act	Rh110 interf act	Apaf-1 act conf
CC(=O)N1CCN(C(=S)Nc2ccc(SC(F)F)cc2)CC1	96	.	.
C#CCOCCOCCOCCNc1nc(N2CCN(C(=O)CCCCCCCCCCNC(=O)Cn3cc(CCCCCN)nn3)CC2)nc(N2CCN(C(=O)CCCCCCCCCCNC(=O)[C@@H](CCC(=O)O)n3cc(CCCCCN)nn3)CC2)n1	59	.	.
COC(=O)CCC(=O)OC1(C)C(=O)C=C2C=C(C3CC3)N(Cc3ccccc3)C=C2C1=O (stereo unspecified)	42	.	.
O=C(NCCC(=O)N1CCN(c2cccc(Cl)c2)CC1)c1ccc(Br)cc1	44	.	.
NC(=O)CSc1nc2scc(-c3ccc(Cl)cc3)c2c(=O)n1Cc1ccccc1	47	.	.
Cc1ccc(-c2ccc(/C=N\NC(=O)C3C(=O)NCC3c3ccccc3)o2)cc1Cl (stereo unspecified)	43	.	.
COc1cc(NC2CCCCC2O)c2nc(-c3ccc(Cl)cc3)ccc2c1 (stereo unspecified)	55	.	.
O=C(Nc1ccccc1C(=O)N1CCN(Cc2ccccc2)CC1)c1ccccc1	-95*	-15	8
CN1CCc2nc(SCc3ccc(Cl)cc3)c(C#N)c(-c3cccs3)c2C1	83	.	.
COc1ccc(S(=O)(=O)N2CCN(c3ccc4nnc(-c5ccc(F)cc5)n4n3)CC2)cc1	51	.	.
O=C1Nc2cc(Cl)c(Cl)cc2N(O)N1c1cccc(Cl)c1	44	.	.
CCOC(=O)c1sc2nc3c(SCC(=O)O)cc(C(=O)c4ccccc4O)cn3c(=O)c2c1C	-189*	6	-24
